Experimental data collected from several papers.
Target: Phosphatidylinositol 4-phosphate 5-kinase type-1 gamma (PIP5K1C, Homo sapiens, UniProt O60331)

Compound | test | setting | remaining binding [%]
N#CC1(c2ccccn2)CCN(Cc2cc(C(=O)N3CCCC3)c(=O)n3ccccc23)CC1 | cell-free assay, competition with immobilised ligand | 1 µM | 68
O=C(c1ccc(Nc2nccc(-c3cc4ccccc4s3)n2)cc1)N1CCC(N2CCCC2)CC1 | binding, competition with immobilised ligand | 1 µM | 13
N[C@@H]1CCN(c2nccc(-c3cnn4ncccc34)n2)C1 | binding | 1 µM | 81
COc1ncc2cc3ccccc3nc2c1C#N | cell-free assay, competition with immobilised ligand | 5 µM | 89
CN(CCCC(F)(F)F)c1nccc(-c2cnn3ncccc23)n1 | binding | 1 µM | 77
O=C(NCCCN1CCOCC1)c1ccc(Nc2ncc(Cl)c(-c3ccc(Cl)s3)n2)cc1 | binding, competition with immobilised ligand | 1 µM | 59
COc1ccnn2ncc(-c3ccnc(N(C)C)n3)c12 | binding | 1 µM | 97
O=C(NCC1CCOCC1)c1n[nH]cc1NC(=O)c1c(F)cccc1F | binding, competition with immobilised ligand | 1 µM | 55
O=C(N[C@H]1CCCCC/C=C\C2C[C@@]2(C(=O)O)NC(=O)[C@@H]2C[C@@H](Oc3ccncc3)CN2C1=O)OC1CCCC1 (stereo partly shown) | binding, competition with immobilised ligand | 1 µM | 100
CNC(=O)[C@@H]1CC[C@@H](n2c(-c3ccc4cnccc4c3)nc3ccc(C(=O)NCc4cccc(C(N)=O)c4)cc32)C1 | binding, competition with immobilised ligand | 1 µM | 80
C[C@@]1(Cc2ccc(C#N)cc2)C(=O)N(c2cc(Cl)cc(Cl)c2)c2ncc(C(=O)NC3(c4nc(C5CCC5)no4)CC3)n21 | cell-free assay, competition with immobilised ligand | 1 µM | 100
C[C@H]1CCN(c2nccc(-c3cnn4ncccc34)n2)C1 | binding | 1 µM | 95
CN(C(=O)c1ccccc1)c1cc(N(C)c2ccc3c(c2)CCc2ccc(C(=O)NCCN4CCOCC4)cc2C3=O)ccc1F | cell-free assay, competition with immobilised ligand | 1 µM | 80
FC(F)(F)Oc1cccc(-c2cnc3ccc(-c4ccncc4)nn23)c1 | cell-free assay, competition with immobilised ligand | 5 µM | 47
CC1CCCN1c1nccc(-c2cnn3ncccc23)n1 (stereo not shown) | binding | 1 µM | 74
O=C(O)c1cc(-c2ccc(C3CCNCC3)cc2)c2ccc(-c3ccc(C(F)(F)F)cc3)cc2c1 | cell-free assay, competition with immobilised ligand | 1 µM | 100
O=C(c1ccc(Nc2ncc(Cl)c(-c3cc4ccccc4s3)n2)cc1)N1CCC(N2CCCC2)CC1 | binding, competition with immobilised ligand | 1 µM | 53
COc1cnc(Nc2cccc(S(N)(=O)=O)c2)nc1N1CCN(c2ccccc2)C(=O)C1 | binding, competition with immobilised ligand | 1 µM | 95
Cc1cnn2ncc(-c3ccnc(N(C)C)n3)c2c1 | binding | 1 µM | 100
